Values after ≈ are worked out from the molar mass of the structure shown.
Legend:
Assay type in all cases: functional
HCT-15 = experiment: Cytotoxicity against human HCT15 cells; details: read-out: ED50 (the source's name)
Simian virus 40 [1] = experiment: Inhibition of SV40 DNA replication assessed as [alpha32P]dATP formation at 250 uM after 90 mins by agarose gel electrophoresis; details: Betapolyomavirus macacae, 1.5 h
Outline: (§1)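 Cell-free SV40 DNA replication in Tris creatine phosphate buffer (pH 7.7) with creatine kinase, 7 mM MgCl2, 0.5 mM DTT, 4 mM ATP, 200 µM UTP/GTP/CTP, 100 µM dATP/dGTP/dCTP, SV40 T-Ag, origin-containing pUC DNA and replication proteins. The [α-32P]dATP variant ran 90 min at 37 °C, was stopped with EDTA/SDS/tRNA, and DNA was resolved on 1.0% agarose (12-14 h, 2 V/cm) and autoradiographed.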

SK-OV-3 = experiment: Cytotoxicity against human SKOV3 cells; details: read-out: ED50 (the source's name)
Simian virus 40 [2] = experiment: Inhibition of SV40 DNA replication assessed as [alpha32P]dATP formation at 125 uM after 90 mins by agarose gel electrophoresis; details: Betapolyomavirus macacae, 1.5 h; outline: as §1
SK-MEL-2 = experiment: Cytotoxicity against human SK-MEL-2 cells; details: read-out: ED50 (the source's name)
A549 = experiment: Cytotoxicity against human A549 cells; details: read-out: ED50 (the source's name)
XF498 = experiment: Cytotoxicity against human XF498 cells; details: read-out: ED50 (the source's name)
Simian virus 40 [3] = experiment: Inhibition of SV40 DNA replication assessed as [alpha32P]dATP formation at 500 uM after 90 mins by agarose gel electrophoresis; details: Betapolyomavirus macacae, 1.5 h; outline: as §1

Structure (SMILES)	EC50 (HCT-15)	inhibition at 250 µM (Simian virus 40 [1])	EC50 (SK-OV-3)	inhibition at 125 µM (Simian virus 40 [2])	EC50 (SK-MEL-2)	EC50 (A549)	EC50 (XF498)	inhibition at 500 µM (Simian virus 40 [3])
C#C/C=C\CCCCCCCCCCCCCC/C=C\CCCC/C=C\CCCC/C=C\[C@@H](O)C#CCCCCCC/C=C/[C@H](O)C#C [PETROTRIYNDIOL A]	0.8 mg/L (≈ 1.22 µM)	90%	0.8 mg/L (≈ 1.22 µM)	62%	0.6 mg/L (≈ 0.913 µM)	1.8 mg/L (≈ 2.74 µM)	1.3 mg/L (≈ 1.98 µM)	100%
C#C/C=C\CCCCCCCCCCCCCC/C=C\CCCC/C=C\CCCCC#CC(=O)C#CCCCCCC/C=C/[C@H](O)C#C [PETROTETRAYNOL A]	> 30 mg/L	100%	4.6 mg/L (≈ 7.04 µM)	76%	5.2 mg/L (≈ 7.96 µM)	> 30 mg/L	> 30 mg/L	100%
C#C/C=C\CCCCCCCCCCCCC/C=C\CCCC/C=C\CCCCC#C[C@@H](O)C#CCCCCCC/C=C/[C@H](O)C#C [NOR-3S,14S-PETROCORTYNE A]	3.5 mg/L (≈ 5.46 µM)	47%	4.4 mg/L (≈ 6.86 µM)	12%	3.8 mg/L (≈ 5.93 µM)	7.3 mg/L (≈ 11.4 µM)	6.1 mg/L (≈ 9.52 µM)	70%
C#C/C=C\CCCCCCCCCCCCCCC(=O)CCCCC/C=C\CCCCC#CC(O)C#CCCCCCC/C=C/C(O)C#C (configuration not stated) [PETROTETRAYNDIOL D]	> 10 mg/L	80%	> 10 mg/L	66%	> 10 mg/L	> 10 mg/L	> 10 mg/L	100%
C#C/C=C\CCCCCCCCCCCCCCC/C=C\CCCC/C=C\CCCCC#C[C@@H](O)C#CCCCCCC/C=C/[C@H](O)C#C	1.7 mg/L (≈ 2.54 µM)	86%	2.2 mg/L (≈ 3.29 µM)	59%	0.8 mg/L (≈ 1.2 µM)	11.3 mg/L (≈ 16.9 µM)	2.5 mg/L (≈ 3.74 µM)	100%
C#CCCCCCCCCCCCCCCCC/C=C\CCCC/C=C\CCCCC#C[C@@H](O)C#CCCCCCC/C=C/[C@H](O)C#C	2.5 mg/L (≈ 3.8 µM)	70%	1.5 mg/L (≈ 2.28 µM)	40%	1.5 mg/L (≈ 2.28 µM)	> 10 mg/L	5.8 mg/L (≈ 8.83 µM)	100%
C#CCCCCCCCCCCCCCCCC/C=C\CCCC/C=C\CC/C=C/C#C[C@@H](O)C#CCCCCCC/C=C/[C@H](O)C#C [PETROTETRAYNDIOL E]	1.8 mg/L (≈ 2.75 µM)	83%	1.7 mg/L (≈ 2.6 µM)	62%	1.1 mg/L (≈ 1.68 µM)	24.5 mg/L (≈ 37.4 µM)	3.4 mg/L (≈ 5.19 µM)	100%
C#C/C=C\CCCCCCCCCCCCCC/C=C\CCC/C=C/C(O)CCCCC#C[C@H](O)C#CCCCCCC/C=C/[C@H](O)C#C (some centres not stated)	5 mg/L (≈ 7.45 µM)	94%	1.9 mg/L (≈ 2.83 µM)	79%	2.3 mg/L (≈ 3.43 µM)	26.3 mg/L (≈ 39.2 µM)	8 mg/L (≈ 11.9 µM)	100%
C#C/C=C\CCCCCCCCCCCCC/C=C/C(=O)CCCC/C=C\CCCCC#C[C@@H](O)C#CCCCCCC/C=C/[C@H](O)C#C [PETROTETRAYNDIOL C]	5.7 mg/L (≈ 8.52 µM)	46%	4.2 mg/L (≈ 6.28 µM)	45%	4.1 mg/L (≈ 6.13 µM)	> 10 mg/L	–	81%
C#C/C=C\CCCCCCCCCCCCCC/C=C\CCCC/C=C\CCCC(O)C#CC(O)C#CCCCCCC/C=C/[C@H](O)C#C (some centres not stated) [PETROTETRAYNTRIOL A]	12.9 mg/L (≈ 19.2 µM)	77%	4.2 mg/L (≈ 6.26 µM)	63%	3.9 mg/L (≈ 5.81 µM)	> 30 mg/L	18.5 mg/L (≈ 27.6 µM)	100%
C#C/C=C\CCCCCCCCCCCCCC/C=C\CCCC/C=C\CCCCc1cc(=O)cc(CCCCCC/C=C/C(O)C#C)o1 (configuration not stated) [PETROCORTYNE C]	7.5 mg/L (≈ 11.2 µM)	100%	0.7 mg/L (≈ 1.04 µM)	89%	2.4 mg/L (≈ 3.58 µM)	> 10 mg/L	> 10 mg/L	100%

Source: ChEMBL document CHEMBL1150220, “Additional cytotoxic polyacetylenes from the marine sponge Petrosia species” (2001)
